# In the library only some 2.3% were active in any assay of this set; here they are far more common.
# TAAR1 antag = antagonists of human TAAR1; 360,000 compounds, 1.5% hits; Q96RJ0; AID 624466; CHO RD-HGA16 TAAR1, Fluo-8 calcium fluorescence, antagonist; inhibition, % at 3 µM;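 active = inhibition above a per-plate cutoff, the mean inhibition of test compounds on that plate plus 3 SD, cut at about 49% in these data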;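 also: 0% = DMSO plus EC80 beta-PEA response and 100% = DMSO alone without agonist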
# Target sequence (Q96RJ0 whole entry, looked up): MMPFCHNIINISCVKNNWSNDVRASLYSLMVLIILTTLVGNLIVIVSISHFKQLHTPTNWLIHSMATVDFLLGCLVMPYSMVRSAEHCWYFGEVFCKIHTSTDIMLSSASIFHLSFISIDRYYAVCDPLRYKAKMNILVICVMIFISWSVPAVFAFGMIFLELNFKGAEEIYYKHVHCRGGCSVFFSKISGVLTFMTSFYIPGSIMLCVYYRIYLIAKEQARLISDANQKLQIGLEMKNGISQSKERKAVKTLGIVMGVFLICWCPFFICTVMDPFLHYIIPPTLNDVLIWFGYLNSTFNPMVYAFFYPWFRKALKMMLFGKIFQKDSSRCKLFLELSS
#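 System: CHO RD-HGA16 cells bearing hTAAR1. Reagent: EC80 β-phenethylamine stimulus. Schedule: seeding 17-24 h prior, 75-min 37 °C, 30-min RT dye loading. Signal: Fluo-8 intracellular calcium dye fluorescence, real-time kinetic reads. Read-out: % inhibition from peak post-agonist over basal fluorescence ratio. Benchmarks: vehicle wells and EC80 agonist wells. Replicates: n of 1.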
# OXTR potentiate = potentiates the human oxytocin receptor response; P30559; CHO-OTR cells, Fluo-8 calcium fluorescence, potentiator mode; 0% = oxytocin EC15, 100% = EC100; activation, % at 3 µM; 320,000 compounds, 0.061% hits;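 active = activation above that plate's cutoff, the mean activation of tested compounds plus 3 SD, cut at about 6.6% in these data, passing the limit was not always enough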;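 also: 100% uses oxytocin at 75 nM as the full agonist control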
#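 Measured by – Fluo-8 calcium dye fluorescence · Test system – human OTR in CHO cells · Dosing – one concentration, 3.0 µM compound · Controls – EC15 oxytocin alone as 0%, 75 nM oxytocin as 100% · Evaluation – normalized max/min fluorescence ratio, % activation · Timing – 6 min pre-incubation, 100 s read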
# V1aR counter = V1a receptor agonism, counter-screen for OXTR agonists | P37288 | CHO-V1R cells, Fluo-8 calcium fluorescence, agonist mode; 0% DMSO, 100% 3 nM vasopressin | activation, % at 3 µM | 320,000 compounds, 0.25% hits;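 active = activation above the mean activation of all tested compounds plus 3 SD, per screening run, cut at about 20% in these data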;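 also: signal is peak over basal fluorescence ratio across a 100 second FLIPR read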
# OXTR agonist = human OXTR agonism; P30559; CHO-OTR cells, Fluo-8 calcium fluorescence; normalized: DMSO 0%, oxytocin 100%; activation, % at 3 µM; 320,000 compounds, 0.32% hits;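 active = activation above the mean of all tested compounds plus 3 SD, cutoff set per screening run, cut at about 20% in these data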;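 also: peak over basal fluorescence ratio from a 100 s FLIPR kinetic read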
# TAAR1 agonist = agonists of human TAAR1; Q96RJ0; CHO RD-HGA16 TAAR1, Fluo-8 calcium fluorescence; vehicle wells 0%, saturating PEA agonist 100%; activation, % at 3 µM; 360,000 compounds, 0.99% hits;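 active = activation above the mean activation of all test compounds in the run plus 3 SD, cut at about 38% in these data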
#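 test system = CHO RD-HGA16 cells carrying human TAAR1 plus Gα16 | schedule = 17-24 h seeding, 75 min 37 °C dye, 30 min RT | compound dosing = 3 µM single concentration | control set = DMSO and PEA EC100 | replicates = n 1 | signal = Fluo-8 fluorescence, 5 s baseline then 140 s kinetic read | measure = percent activation vs PEA EC100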
# TAAR1 ag conf = confirmation of human TAAR1 agonists | shares compounds with TAAR1 agonist | 2,400 compounds, 82% hits | activation, % at 3 µM | CHO RD-HGA16 TAAR1, Fluo-8 calcium fluorescence; scaled: DMSO 0%, maximal phenethylamine 100% | AID 651783;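 active = activation above a cutoff set at the run's mean compound activation plus 3 SD, cut at about 39% in these data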
# Ga16 ag counter = counter-screen for TAAR1 agonists: nonselective agonists in parental cells | shares compounds with TAAR1 agonist | CHO-Ga16 parental, Fluo-8 calcium fluorescence; normalized to maximal ATP response, DMSO zero | activation, % at 3 µM | 2,400 compounds, 50% hits | AID 651787;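 active = activation above the run cutoff, the mean activation over all tested wells plus 3 SD, cut at about 12% in these data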;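 also: 0% = DMSO wells and 100% = maximal ATP response on the peak over basal ratio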
# TAAR1 desens = TAAR1 response desensitization, agonist counter-screen | inhibition, % at 3 µM | CHO RD-HGA16 hTAAR1, Fluo-8 calcium, beta-PEA response inhibition | 2,400 compounds, 46% hits | shares compounds with TAAR1 agonist;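 active = inhibition above the run cutoff, the mean inhibition of all test compounds plus 3 SD, cut at about 49% in these data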;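 also: beta-PEA stimulus applied at its EC80; loss of beta-PEA calcium signal after compound pretreatment read as receptor desensitization; 0% = DMSO with beta-PEA at EC80 and 100% = DMSO alone without agonist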
# Ga16 nonsel ant = nonselective Ga16 antagonism, counter-screen; shares compounds with TAAR1 agonist; CHO-Ga16 ATP-induced calcium, Fluo-8 fluorescence; inhibition, % at 3 µM; 2,400 compounds, 39% hits; AID 651952;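 active = inhibition above the plate's mean compound inhibition plus 3 SD, computed per plate, cut at about 22% in these data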;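 also: 0% = EC80 ATP with DMSO and 100% = DMSO wells without ATP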
# An asterisk follows results filed as active; · = no result given.
SMILES,TAAR1 antag,OXTR potentiate,V1aR counter,OXTR agonist,TAAR1 agonist,TAAR1 ag conf,Ga16 ag counter,TAAR1 desens,Ga16 nonsel ant
Cc1ccc2c(c1)[nH]c1c(=O)n(Cc3ccco3)cnc12,28,-7,8,8,73*,101*,74*,89*,66*
CC1(c2ccc(OC(F)F)cc2)NC(=O)N(CC(=O)Nc2ccc3[nH]c(=O)[nH]c3c2)C1=O (centres undefined),-20,2,0,-1,3,·,·,·,·
Fc1ccc(-c2cc(C(F)(F)C(F)F)[nH]n2)cc1,75*,-21,32*,39*,81*,91*,53*,74*,39*
CCN(CC)S(=O)(=O)c1ccc(/C=C/C(=O)OCC(=O)Nc2cccc3ccccc23)cc1,1,-3,1,-2,2,·,·,·,·
CC(C)OCCCNC(=O)C(=O)N/N=C/c1ccc(OCc2ccccc2)cc1,-12,-5,1,1,2,·,·,·,·
COC(=O)c1ccc(CNC(=O)COC(=O)c2cc(Cl)ccc2O)cc1,70*,-7,1,3,62*,21,5,19,17
Cc1cccc(C)c1NC(=O)C(=O)NCC1CCCN1S(=O)(=O)c1cccs1 (centres undefined),-17,1,-1,2,12,·,·,·,·
C=CCn1c(O)c(C2=c3ccccc3=NC2=O)s/c1=N/c1nccs1,17,-6,0,-1,0,·,·,·,·
CC(=O)c1ccc(OCCCOc2cccc3cccnc23)cc1,4,·,·,·,7,·,·,·,·
O=C(CNCCc1ccccc1)N1CCc2ccccc2C1,27,-22,0,0,81*,99*,4,89*,5
CC(C)(C)OC(=O)NCCCC[C@H](NC(=O)c1nc[nH]c1C(=O)N1CCN(c2ccccc2)CC1)C(=O)OC(C)(C)C,33,0,-1,-2,15,·,·,·,·
CC(C)(C)OC(=O)N[C@@H](Cc1ccccc1)C(=O)N[C@@H](CO)[C@H](O)[C@@H]1C[C@@H]1C(=O)NC1CCCCC1,-5,-1,1,0,3,·,·,·,·
c1ccc(CCCN2CCN(c3ccccn3)CC2)cc1,-1,·,·,·,2,·,·,·,·
NCCc1c(-c2ccccc2)n(-c2ccccc2)c2ccccc12,63*,·,·,·,61*,85*,51*,96*,34*
NC(N)=Nc1cc2ccccc2c2ccccc12,·,-3,0,-1,·,·,3,·,6
CC(C)C[C@H]1CN=C(Nc2ccccc2)N1CCCC1CCCCC1,15,-12,5,15,58*,58*,26*,33,27*
Cc1ccccc1-c1nc(S(=O)(=O)c2ccccc2)c(NCCN2CCOCC2)o1,-3,·,·,·,0,·,·,·,·
O=C(Cc1c(F)c(F)c(F)c(F)c1F)Nc1nc(-c2ccccc2)cs1,47,-13,13,3,54*,83*,33*,69*,30*
CCN(CC)C(=O)c1cccc(-c2csc(C(C)(O)c3ccccc3)n2)c1 (centres undefined),30,·,·,·,9,·,·,·,·
Cc1ccccc1CCNC(=O)CCn1nc(C)c2c(C)n(-c3ccccc3)nc2c1=O,-20,-8,0,-1,1,·,·,·,·
COc1ccc(S(=O)(=O)N2CCN(c3ncccn3)CC2)cc1[N+](=O)[O-],27,-11,1,1,94*,9,7,1,5
Cc1cc(C)nc(/N=C(\N)Nc2ccc(F)c([N+](=O)[O-])c2)n1,71*,-18,8,12,68*,63*,38*,70*,39*
Cc1cccc(-c2cc3nc(C)cc(N4CC(C)CC(C)C4)n3n2)c1 (centres undefined),-15,-5,1,-1,70*,82*,7,30,-2
O=S1c2ccccc2Oc2ccccc21,5,·,·,·,0,·,·,·,·
Cc1ccc2c(c1)nnn2C1CCN(S(=O)(=O)c2ccc3ccccc3c2)CC1,8,-3,2,1,3,·,·,·,·
SMILES,TAAR1 antag,OXTR potentiate,V1aR counter,OXTR agonist,TAAR1 agonist,TAAR1 ag conf,Ga16 ag counter,TAAR1 desens,Ga16 nonsel ant
O=C(c1ccccc1)c1ccc(OCC(O)CNCc2ccc(F)cc2)cc1 (centres undefined),13,·,·,·,48*,48*,19*,20,24*
CN1CCN(C(c2ccc(Cl)cc2)c2cc(Cl)c3cccnc3c2O)CC1 (centres undefined),-1,-12,2,1,69*,118*,67*,49*,20
COc1ccnc(Oc2ccc(F)cc2)c1C(=O)N/C=N/OCc1ccccc1,10,-5,5,4,10,·,·,·,·
CC(C)CC1NC(=O)N(Cc2cc(=O)n3ccsc3n2)C1=O (centres undefined),7,-4,0,0,2,·,·,·,·
Nc1ccccc1N=c1ssnc1Cl,-26,·,·,·,2,·,·,·,·
CC(=O)Nc1ccc(NC(=O)c2ccc(-c3ccccc3Cl)o2)cc1,54*,·,·,·,58*,40*,43*,57*,38*
CCOC(=O)C1CCC(CNCc2ccc(Cl)cc2)CC1 (centres undefined),21,0,2,0,71*,1,4,0,-6
O=S(=O)(c1ccc(S(=O)(=O)N2CCCC2)cc1)N1CCCCC1,·,-4,1,1,·,·,·,·,·
CCOc1ccc(N/C(N)=N/c2nc(C)cc(C)n2)cc1,97*,-24,10,7,70*,51*,39*,93*,81*
Cc1ccsc1/C=N\Nc1cn[nH]c(=O)c1Cl,54*,5,0,-2,74*,87*,0,77*,2
CCn1c(C)nc2cc(C(=O)NNC(=S)Nc3ccc(F)cc3)ccc21,-39,-2,0,0,4,·,·,·,·
O=C(N/N=C\c1c(O)ccc2ccccc12)c1cncc(Br)c1,59*,-17,155*,152*,121*,72*,90*,52*,58*
